{
  "source": "ChEMBL document CHEMBL1148178",
  "about": "“Dicranin, an antimicrobial and 15-lipoxygenase inhibitor from the moss Dicranum scoparium” (1993)",
  "key": {"Glycine max [1]": {"system": "Glycine max", "assay": "Inhibition of soybean 15-LOX at 33 ug/ml", "outline": "(§1)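 15-Lipoxygenase inhibition assay run with arachidonic acid (40 μM) as the substrate, at the single test concentration given in each line.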"}, "Glycine max [2]": {"system": "Glycine max", "assay": "Inhibition of soybean 15-LOX at 0.36 uM", "outline": "as §1"}},
  "data": [
    {"smiles": "Oc1ccccc1O", "values": [
      {"measurement": "inhibition", "setting": "Glycine max [1]", "result": 33, "unit": "%"},
      {"measurement": "inhibition", "setting": "Glycine max [2]", "result": 37, "unit": "%"}
    ]}
  ]
}
